Compound activity as filed in PubChem.
MT1-MMP act inh – MT1-MMP (human) activation inhibition; P50281; HT1080 RFP-PRO-GFP cells, GFP/RFP ratio fluorescence, overnight; percent of plate control window, DMSO zero; GFP/RFP ratio change, % at 20 µM; 0.061% of 360,000 active; AID 651647;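 active = GFP/RFP ratio change of at least 30% with cell ATP level not reduced by more than half and red fluorescence within 50% of control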
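Assay system – RFP-PRO-GFP reporter HT1080 cells · Compound dosing – single dose of 20 µM compound, 1% DMSO final · Incubation – overnight compound exposure at 37 °C · Measure – GFP/RFP fluorescence ratio · Benchmarks – DMSO wells and RFP-L50D-GFP cells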
SKN-1 block – inhibitors of C. elegans SKN-1; inhibition, % at 21.8 µM; C. elegans VP596 Pgst-4::GFP/RFP ratio, acrylamide-induced, 24 h; 0.49% of 360,000 active; AID 624304;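 active = interference check ratio from 0.5 to 1.5 plus GFP to RFP signal ratio inhibition reaching or exceeding a fixed threshold, cut at about 30% in these data, passing the limit was not always enough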
ATG4B inhibitor – blocks human ATG4B protease cleavage of LC3 substrate; 0.51% of 340,000 active; inhibition, % at 8.33 µM; ATG4B cleavage of LC3-PLA2, NBD-HPC fluorescence, 1 h; AID 504462; Q9Y4P1; in the data active = inhibition above about 40%
Target sequence (Q9Y4P1 whole entry, looked up): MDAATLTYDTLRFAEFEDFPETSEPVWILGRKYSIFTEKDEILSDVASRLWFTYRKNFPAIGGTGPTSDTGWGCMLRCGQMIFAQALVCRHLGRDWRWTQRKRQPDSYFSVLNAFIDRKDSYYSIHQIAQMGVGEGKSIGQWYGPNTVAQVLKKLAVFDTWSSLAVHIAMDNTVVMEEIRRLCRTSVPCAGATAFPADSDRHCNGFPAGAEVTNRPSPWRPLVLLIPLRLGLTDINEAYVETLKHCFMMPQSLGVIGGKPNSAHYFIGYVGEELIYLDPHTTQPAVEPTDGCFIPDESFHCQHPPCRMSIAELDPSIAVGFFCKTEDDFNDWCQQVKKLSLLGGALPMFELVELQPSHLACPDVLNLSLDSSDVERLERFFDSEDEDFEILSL
MPTP inh – permeability transition pore inhibition; isolated mouse mitochondria, Ca2+ swelling absorbance, 30 min; AID 602449; inhibition, % at 10 µM; 1.4% of 360,000 active;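 active = inhibition of 50% or more, scaled per plate between neutral and stimulator controls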
ATG4B confirm – ATG4B (human) inhibition, single-dose confirmed; AID 504757; ATG4B protease fluorescent substrate cleavage assay; 92% of 320 active; shares compounds with ATG4B inhibitor; inhibition, % at 8.33 µM; in the data active = inhibition above about 39%
PLA2 counter – inhibits human PLA2, flagging false ATG4B inhibitors; AID 588402; purified PLA2, NBD-C6-HPC fluorescence, 45 min; 66% of 1,600 active; shares compounds with ATG4B inhibitor; inhibition, % at 8.33 µM; in the data active = inhibition above about 50%
Target sequence (P04054 whole entry, looked up): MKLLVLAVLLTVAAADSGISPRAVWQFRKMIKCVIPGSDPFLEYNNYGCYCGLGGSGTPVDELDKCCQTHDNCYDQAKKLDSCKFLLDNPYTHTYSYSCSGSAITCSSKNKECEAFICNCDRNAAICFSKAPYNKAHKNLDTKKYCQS
A number is an active result; 0 = inactive; - = no result given. The list is not random: actives were taken first. Their share in the collection is about 2.3%.

SMILES | MT1-MMP act inh | SKN-1 block | ATG4B inhibitor | MPTP inh | PLA2 counter | others
COc1ccc(CCC(=O)Nc2cccc(Cl)c2)cc1 | 0 | 0 | 0 | 0 | -
O=C1NC[C@@H](CCCCN2C[C@H](Cc3ccccc3)N(CCc3ccccc3)C(=O)C2=O)N(CCc2ccccc2)C1=O | 0 | 0 | - | 0 | -
CC(C)NC(=O)C1C(c2ccccc2)=Nc2ccccc2N1C(=O)c1cc(Cl)cc(Cl)c1 (stereo not drawn) | 0 | 0 | - | 0 | -
CCC(C(=O)Nc1ccc2[nH]ncc2c1)c1ccccc1 (stereo not drawn) | 0 | 0 | 0 | 0 | -
COC(=O)c1ccc(CSc2nc3c(c(=O)n2-c2ccc(Br)cc2)SCC3)o1 | 0 | 0 | 65 | 0 | 73
C#CCOCCOCCOCCNc1nc(N2CCN(C(=O)CCCCCCCCCCNC(=O)[C@H]([C@@H](C)CC)n3cc(CCCCN=C(N)N)nn3)CC2)nc(N2CCN(C(=O)CCCCCCCCCCNC(=O)[C@H](CCCCN)n3cc(C)nn3)CC2)n1 | - | - | 57 | - | 0 | ATG4B confirm=0
O=c1[nH]c(NNC(=S)NCc2ccccc2)nc2c1C1(CCCCC1)Cc1ccccc1-2 | 0 | 0 | 72 | 0 | 79
O=C(c1nn(Cc2ccccc2)c(=O)c2ccccc12)N1CCN(C/C=C/c2ccccc2)CC1 | 0 | 0 | 49 | 0 | 55
CC(=O)c1ccc(Nc2ccc([N+](=O)[O-])c3nonc23)cc1 | 0 | 0 | 0 | 0 | -
COc1cc(C=c2c3ccccc3n3c2cc(-c2ccccc2)[n+]3C)cc(OC)c1OC | 0 | 0 | 0 | 0 | -
CC1(C)c2ccccc2N2CCC(=O)NC21/C=C/c1ccco1 (stereo not drawn) | 0 | 0 | 0 | 0 | -
Cc1nc2c(C(=O)NCc3ccccc3Cl)c[nH]n2c(=O)c1Cl | 0 | 0 | 49 | 0 | 0 | ATG4B confirm=62
COc1ccc(CNCC(O)COc2ccc(C(C)(C)c3ccccc3)cc2)cc1 (stereo not drawn) | 0 | 0 | 0 | 0 | -
CCOc1ccc(NC(=S)NC(=O)/C=C/c2ccco2)cc1 | 0 | 0 | 0 | 0 | -
O=C(O)/C=C/C(=O)Nc1ccc(C2(c3ccc(NC(=O)/C=C/C(=O)O)cc3)c3ccccc3-c3ccccc32)cc1 | 0 | 0 | 55 | 0 | 65
O=C(NNC(=O)c1ccccc1-c1ccccc1C(=O)O)c1ccccc1 | 0 | 0 | 0 | 0 | -
Cc1c(Cl)c([N+](=O)[O-])nn1CCCC(=O)Nc1sc2c(c1C#N)CCC2 | 0 | 0 | 49 | 0 | 65
Cc1n(-c2ccccc2)c2ccc(Cl)cc2[n+]1CCO | 0 | 0 | 0 | 0 | -
CC1(C)NC(=O)N(CC(=O)OCC(=O)c2ccc(Br)s2)C1=O | 0 | 0 | 0 | 0 | -
Cn1cc(CCC(=O)N2CCCC(CCC(=O)NCc3ccc(F)c(F)c3)C2)cn1 (stereo not drawn) | 0 | 0 | 42 | 0 | 0
O=C(CSc1n[nH]c(=O)n1Cc1ccco1)Nc1ccccc1Cl | 0 | 0 | 0 | 0 | -
COC(=O)c1ccc(COc2ccccc2/C=C(\C#N)C(=O)Nc2c(C)cc(C)cc2C)cc1 | 0 | 0 | 0 | 0 | -
Cc1ccc(-c2cc(-c3ccccc3Cl)[nH]n2)c(O)c1 | 0 | 0 | 68 | 0 | 77
O=C(NCC(c1cccs1)N1CCOCC1)c1ccccc1NS(=O)(=O)c1cccc([N+](=O)[O-])c1 (stereo not drawn) | 0 | 0 | 0 | 0 | -
Cc1nc(NC(C)c2ccccc2)c2c3c(sc2n1)CCC3 (stereo not drawn) | 0 | 0 | 46 | 0 | 0
SMILES | MT1-MMP act inh | SKN-1 block | ATG4B inhibitor | MPTP inh | PLA2 counter | others
O=C(NCc1cccc(C(F)(F)F)c1)N1CCN(S(=O)(=O)c2ccccc2F)CC1 | 0 | 0 | 51 | 0 | 0 | ATG4B confirm=61
COc1ccc(Br)cc1CNC(=O)C1CCCN(c2nc3ccccc3o2)C1 (stereo not drawn) | 0 | 0 | 64 | 0 | 68
COc1ccc(OC)c(NC(=S)NCCSc2ccc(C)cc2)c1 | 0 | 0 | 0 | 0 | -
Cc1ccc(N2C(=O)CN(Cc3cccs3)C2=S)cc1C | 0 | 0 | 58 | 0 | 78
COc1ccc(Cl)cc1NC(=O)CN(C)CC(=O)NC(C)c1ccccc1 (stereo not drawn) | 0 | 0 | 0 | 0 | -
Cc1cc(OCC(=O)Nc2ccc(S(=O)(=O)NC3=NCCCCC3)cc2)c(C(C)C)cc1Cl | 0 | 0 | 48 | 0 | 56
O=[N+]([O-])c1ccc2nc(-c3ccncc3)[nH]c2c1 | 0 | 0 | 0 | 0 | -
CC1(C)CC(=O)C=C(c2cccc(O)c2)C1 | 0 | 0 | 0 | 0 | -
CCN(CC)C(=O)c1oc2ccc(S(=O)(=O)N3CCCCCC3)cc2c1C | 0 | 0 | 0 | 0 | -
Cc1ccc(CNS(=O)(=O)c2ccc(C(C)(C)C)cc2)n1C | 0 | 0 | 86 | 0 | 89
CCO[C@@H]1OC(C(=O)N2CCCCCCC2)=C[C@H](c2ccc3c(c2)OCO3)[C@H]1CCCO | 0 | 0 | 0 | 0 | -
C[C@@H]1CN([C@H](C)CO)C(=O)CCCn2nncc2CO[C@H]1CN(C)Cc1ccc2c(c1)OCO2 | 0 | 0 | - | 0 | -
CCOC(=O)C1CCN(C(=O)CN(C)S(=O)(=O)c2ccc3c(c2)c(=O)n(C)c(=O)n3C)CC1 | 0 | 0 | 0 | 0 | -
C[C@@H]1CN([C@H](C)CO)C(=O)c2cc(NC(=O)Cc3ccccc3)ccc2O[C@H]1CN(C)Cc1ccc(Oc2ccccc2)cc1 | 0 | 0 | 56 | 0 | 68
CCCOc1ccc(C(=O)Nc2ccc(C)cc2[N+](=O)[O-])cc1 | 0 | 0 | 0 | 0 | -
Cc1ccc(-c2ccc(/C=C3\C(=O)ON=C3c3ccccc3)o2)c([N+](=O)[O-])c1 | 0 | 0 | 63 | 0 | 0
Cc1ccc(-c2cc(-c3ccccc3[N+](=O)[O-])[nH]n2)c(O)c1 | 0 | 0 | 61 | 0 | 75
Cc1ccc(-c2nc3ccccc3[nH]2)cc1NC(=S)NC(=O)c1ccccc1Br | 0 | 0 | 41 | 0 | 61
O=C(CSc1nc2ccccc2c(=O)n1Cc1ccccc1)Nc1ccc(Br)cc1C(=O)O | 0 | 0 | 45 | 0 | 0 | ATG4B confirm=60
C=CCC[C@@H](Cc1ccc(F)cc1)C(=O)OC[C@@H](NC(=O)[C@H](CC=C)CC(=O)N(CCO)Cc1ccccc1)c1ccccc1 | 0 | 0 | 53 | 0 | 76
Cc1cc(NC(=O)COC(=O)C2CC(=O)N(c3cccc(Cl)c3)C2)no1 (stereo not drawn) | 0 | 0 | 0 | 0 | -
O=C(/C=C/c1ccc(Cl)cc1Cl)N1CCN(c2ccccc2[N+](=O)[O-])CC1 | 0 | 0 | 53 | 0 | 60
Cc1cc(OCC(=O)N2CCC(O)CC2)c2c(C)cc(=O)oc2c1 | 0 | 0 | 0 | 0 | -
Nc1nnc(CC(=O)N/N=C/c2cccc([N+](=O)[O-])c2)s1 | 0 | 0 | 0 | 0 | -
Cc1cc2ncn(C3CC(=O)N(Cc4ccccc4)C3=O)c2cc1C (stereo not drawn) | 0 | 0 | 0 | 0 | -
O=C(NCc1cccc(Cl)c1)c1ccc(S(=O)(=O)Nc2cccc(C(F)(F)F)c2)cc1 | 0 | 0 | 58 | 0 | 60
O=C(Nc1cccnc1Cl)c1cc2c(s1)-c1ccccc1OC2 | 0 | 0 | 0 | 0 | -
C=CCNC(=O)c1ccc2c(=O)n(CCCN3CCCC3=O)c(=S)[nH]c2c1 | 0 | 0 | 0 | 0 | -
